Experimental data pooled from the literature.
Compare with care: the assays were run in different laboratories. Values after ≈ are worked out from the molar mass of the structure shown.

`CC(C)NCC(O)COc1cccc2ccccc12` (centres unmarked) gave a Papp A→B of 18.4 ×10⁻⁶ cm/s (Caco-2; 5 µM, 2 h).
With `CC[C@@](O)(c1ccc(C(F)(F)F)c(C#N)c1)c1c2ccn(C3CC3)c(=O)c2nn1C` the kinetic solubility was 20 to 40 µM (≈ 8.33 to 16.7 µg/mL) (nephelometry; aqueous buffer; 30 min, pH 6.5).
For `CN1CCN(c2cnc3c(cc(C(=O)NCc4ccc(Cl)cc4)c(=O)n3CC(=O)N3CC(C)(F)C3)n2)C1=O`, the thermodynamic solubility was under 1.56 µM (aqueous buffer; 24 h, pH 7.4, 37 °C).
The kinetic solubility of `Cn1nc2c(=O)n(C3CC3)nc(C3CC3)c2c1Cc1ccc(C(F)(F)F)c(F)c1` is reported as 6.3 to 12.5 µM (≈ 2.56 to 5.08 µg/mL) (nephelometry; aqueous buffer; 30 min, pH 6.5).
`Cn1cncc1[C@@](N)(c1ccc(Cl)cc1)c1ccc2c(c1)c(-c1cccc(Cl)c1)cc(=O)n2C` gave a solubility of 14.1 µg/mL (≈ 28.8 µM) (FaSSIF; pH 6.5, 37 °C).
`Cn1cncc1[C@@](N)(c1ccc(Cl)cc1)c1ccc2c(c1)c(-c1cccc(Cl)c1)cc(=O)n2C` gave a bioavailability of 65% (beagle dog, plasma; oral, 10 mg/kg, single dose).
`CC1(F)CN(C(=O)Cn2c(=O)c(C(=O)NCc3ccc(Cl)cc3)cc3nc(N4CCNC4=O)cnc32)C1` gave a thermodynamic solubility of under 1.56 µM (aqueous buffer; 24 h, pH 7.4, 37 °C).
The kinetic solubility of `Cn1nc2c(=O)n(C3CC3)ncc2c1[C@](O)(c1ccc(C(F)(F)F)c(Cl)c1)C(F)(F)F` is reported as 5 to 10 µM (≈ 2.33 to 4.67 µg/mL) (nephelometry; aqueous buffer; 30 min, pH 6.5).
The thermodynamic solubility of `C[C@H]1COC2=C1C(=O)C(=O)c1c2ccc2c1CCCC2(C)C` is reported as 15.8 µg/mL (PBS; 24 h, pH 4, 25 °C).
`CC(C)C[C@H](NC(=O)[C@@H]1COCCCCCC(=O)NCC(=O)N2CCC[C@H]2C(=O)N1)C(=O)[C@@]1(C)CO1` has a Papp B→A of 7.25 ×10⁻⁶ cm/s (Caco-2; 10 µM, 2 h, pH 7.4).
`Cc1c(C(=O)O)ccc2c3n(nc12)[C@@H]1[C@H](C3)N(CC2CC2)[C@@]2(C(=O)Nc3cc(Cl)ccc32)[C@H]1c1cccc(Cl)c1F` gave a bioavailability of 109% (male dog, plasma; oral, 2 mg/kg).
`CO[C@]1(C(=O)N[C@@H](C)c2ccc(-n3cc(F)cn3)nc2)CC[C@H](c2nc(C)cc(Nc3cc(C)[nH]n3)n2)CC1` has a pKa of 6.71.
`CCn1cc(Cl)c2c(Cc3ccc(N4CCCCC4)nc3)n(C)nc2c1=O` has a kinetic solubility of 40 to 80 µM (≈ 15.4 to 30.9 µg/mL) (nephelometry; aqueous buffer; 30 min, pH 6.5).
`CCCCC(CC)CNC(=N)NC(=N)NCCCCCCNC(=N)NC(=N)NCC(CC)CCCC` (centres unmarked) gave a Papp A→B of under 0.07 ×10⁻⁶ cm/s (Caco-2; 5 µM, 2 h).
